Laboratory results: ChEMBL document CHEMBL3286138, “Petasin activates AMP-activated protein kinase and modulates glucose metabolism” (J Nat Prod, 2014)
The source made the active and inactive calls. The calls are words filed in the database; no cut-off is given here.

Key:
[1] = tested on: Mus musculus; assay: Activation of AMPK in C57BL/6J mouse skeletal muscle assessed as increase of PGC-1alpha transcription at 500 mg/kg, sc after 2 hrs by RT-qPCR analysis; conditions: Muscle tissue
[2] = tested on: H4IIE; assay: Increase of AMPK phosphorylation at Thr172 in rat H4IIE cells at 5 to 10 uM after 1 hr by ELISA; type: cell-based
Summary of the method: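 Confluent H4IIE cells in 96-well plates were starved overnight in serum-free DMEM (1 g/L glucose), then treated 1 h at 37 °C. Cells were fixed in 4% formaldehyde and endogenous peroxidase quenched with H2O2. Plates were blocked with 10% FBS and probed overnight at 4 °C with anti-p-AMPKα (Thr172), then with HRP secondary and TMB read-out. Mean ± SE, n = 4; Dunnett's test against basal.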

[3] = tested on: H4IIE; assay: Activation of AMPK in rat H4IIE cells assessed as increase of AMP/ATP ratio level after 1 hr by spectrophotometric analysis; type: cell-based
Summary of the method: (§1)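 Serum-starved H4IIE hepatoma cells, differentiated C2C12 myotubes and differentiated 3T3-L1 adipocytes were exposed 1, 2 and 2 h respectively. Cells were lysed in Tris/SDS/glycerol, nuclease-digested, perchloric acid-extracted and neutralized. ATP, ADP and AMP were separated by C18 HPLC in phosphate buffer at pH 6.2, 40 °C, with detection at […]. AMP/ATP and ADP/ATP ratios were calculated from these levels; mean ± SE, n = 3.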

[4] = molecular target: 5'-AMP-activated protein kinase catalytic subunit alpha-1 (Mus musculus) (UniProt Q5EG47); assay: Increase of AMPKalpha phosphorylation at Thr172 in mouse C2C12 cells at 5 uM after 2 hrs by Western blot analysis; type: cell-based
Sequence of 5'-AMP-activated protein kinase catalytic subunit alpha-1 (Mus musculus) (Q5EG47 whole entry): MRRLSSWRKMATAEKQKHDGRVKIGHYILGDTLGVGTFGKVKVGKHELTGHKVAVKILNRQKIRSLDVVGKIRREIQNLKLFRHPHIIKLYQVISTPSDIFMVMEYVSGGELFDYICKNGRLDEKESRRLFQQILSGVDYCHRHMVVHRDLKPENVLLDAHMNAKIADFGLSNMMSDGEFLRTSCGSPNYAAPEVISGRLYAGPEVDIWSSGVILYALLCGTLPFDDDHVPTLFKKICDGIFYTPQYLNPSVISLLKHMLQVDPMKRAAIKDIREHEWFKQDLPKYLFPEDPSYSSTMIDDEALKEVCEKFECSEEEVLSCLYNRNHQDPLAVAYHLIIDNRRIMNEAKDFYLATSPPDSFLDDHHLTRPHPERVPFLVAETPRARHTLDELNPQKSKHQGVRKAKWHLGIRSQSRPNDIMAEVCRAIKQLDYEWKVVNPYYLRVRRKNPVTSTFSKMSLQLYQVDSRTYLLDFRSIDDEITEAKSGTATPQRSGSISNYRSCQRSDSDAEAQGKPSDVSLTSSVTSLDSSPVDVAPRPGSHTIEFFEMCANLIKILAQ
Summary of the method: (§2)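 Cells were starved, then treated 2 h with 2 mM AICAR as reference. C2C12 cells were myotubes differentiated 4 days in 2% horse serum. 3T3-L1 cells were adipocytes differentiated with insulin, dexamethasone and IBMX and used at days 10−14. Lysates were immunoblotted on 7.5% SDS-PAGE for p-AMPKα (Thr172), p-ACC (Ser79), total AMPKα and total ACC.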

[5] = tested on: 3T3-L1; assay: Activation of AMPK in mouse 3T3L1 cells assessed as increase of AMP level by spectrophotometric analysis; type: cell-based
Summary of the method: as §1

[6] = molecular target: 5'-AMP-activated protein kinase catalytic subunit alpha-1 (Rattus norvegicus) (UniProt P54645); assay: Increase of AMPKalpha phosphorylation at Thr172 in rat H4IIE cells after 1 hr by Western blot analysis; type: cell-based
Sequence of 5'-AMP-activated protein kinase catalytic subunit alpha-1 (Rattus norvegicus) (P54645 whole entry): as the sequence (Q5EG47 whole entry) above, with A269T, D518E counted along it
Summary of the method: (§3)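 H4IIE cells grown in 1 g/L glucose DMEM, serum-starved overnight, then treated 1 h; 2 mM AICAR served as reference. Lysates (50−100 μg protein) were run on 7.5% SDS-PAGE and immunoblotted for p-AMPKα (Thr172), p-ACC (Ser79), total AMPKα and total ACC.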

[7] = tested on: C2C12; assay: Activation of AMPK in mouse C2C12 cells assessed as increase of ADP/ATP ratio level after 2 hrs by spectrophotometric analysis; type: cell-based
Summary of the method: as §1

[8] = tested on: H4IIE; assay: Activation of AMPK in rat H4IIE cells assessed as increase of AMP level by spectrophotometric analysis; type: cell-based
Summary of the method: as §1

[9] = molecular target: AMP-activated protein kinase, AMPK (Homo sapiens) (UniProt P54646+O43741+P54619+Q9UGJ0+Q9Y478+Q13131+Q9UGI9); assay: Activation of AMPK in LKB1-deficient human HeLa cells at 10 to 100 uM after 1 hr by Western blot analysis; type: cell-based
[10] = tested on: H4IIE; assay: Activation of AMPK in rat H4IIE cells assessed as decrease of ATP level by spectrophotometric analysis; type: cell-based
Summary of the method: as §1

[11] = tested on: H4IIE; assay: Activation of AMPK in rat H4IIE cells assessed as increase of ADP level by spectrophotometric analysis; type: cell-based
Summary of the method: as §1

[12] = tested on: Mus musculus; assay: Activation of AMPK in glucose loaded C57BL/6J mouse assessed as decrease of AUC of blood glucose level at 100 to 200 mg/kg, po after 1 hr by oral glucose tolerance test; type: functional, organism-based
Summary of the method: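 Male C57BL/6J mice, fasted 15 h, dosed orally at 100 or 200 mg/kg. Glucose (1 M solution, 1 g/kg) given orally 60 min later. Tail-vein blood glucose read at 0, 15, 30, 45, 60, 90 and 120 min, and AUC calculated from the curve. Mean ± SE, 5 mice; one-way ANOVA with Dunnett's test against vehicle.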

[13] = molecular target: 5'-AMP-activated protein kinase catalytic subunit alpha-1 (Rattus norvegicus) (UniProt P54645); assay: Increase of AMPKalpha phosphorylation at Thr172 in rat H4IIE cells at 0.3 uM after […] by Western blot analysis; type: cell-based
[14] = tested on: 3T3-L1; assay: Activation of AMPK in mouse 3T3L1 cells assessed as increase of ADP/ATP ratio level after 2 hrs by spectrophotometric analysis; type: cell-based
Summary of the method: as §1

[15] = tested on: 3T3-L1; assay: Activation of AMPK in mouse 3T3L1 cells assessed as decrease of ATP level by spectrophotometric analysis; type: cell-based
Summary of the method: as §1

[16] = tested on: Mus musculus; assay: Activation of AMPK in C57BL/6J mouse liver assessed as phosphorylated ACC level at 200 mg/kg, po after 2 hrs by Western blot analysis; type: functional, organism-based; parameters: dose 200 mg/kg
Summary of the method: (§4)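 Male C57BL/6J mice (10 weeks), fasted 4 h, given a single oral dose of 200 mg/kg in 0.5% carboxymethyl cellulose with 0.5% polyoxyethylene sorbitan. Dissected under chloral hydrate anesthesia (500 mg/kg ip) 2 h later. Liver, epididymal white adipose and quadriceps were homogenized in RIPA buffer and immunoblotted for p-AMPKα (Thr172) and p-ACC (Ser79). Signals normalized to α-tubulin; mean ± SE, 5 mice; Student's t test against vehicle.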

[17] = tested on: Mus musculus; assay: Activation of AMPK in C57BL/6J mouse skeletal muscle assessed as increase of PGC-1alpha transcription at 100 to 200 mg/kg, po after 2 hrs by RT-qPCR analysis; conditions: Muscle tissue
[18] = tested on: C2C12; assay: Activation of AMPK in mouse C2C12 cells assessed as increase of ADP level by spectrophotometric analysis; type: cell-based
Summary of the method: as §1

[19] = tested on: H4IIE; assay: Activation of AMPK in rat H4IIE cells assessed as increase of ADP/ATP ratio level after 1 hr by spectrophotometric analysis; type: cell-based
Summary of the method: as §1

[20] = species on record: Rattus norvegicus; assay: Inhibition of rat liver mitochondrial respiratory chain complex 1 assessed as reduction of oxygen consumption at stage 4 in presence of glutamate and malate
Summary of the method: (§5)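 Liver mitochondria from Wistar rats were isolated by differential centrifugation in sucrose/Tris-MOPS/EGTA at pH 7.4, with respiratory control ratio 5−7. O2 uptake was measured with a Clark electrode, State 3/4 induced by 100 μM ADP. Complex I substrate was 5 mM glutamate plus 2.5 mM malate; complex II substrate was 5 mM succinate plus 2 μM rotenone. Dose−response run; mean ± SE, n = 3.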

[21] = tested on: C2C12; assay: Activation of AMPK in mouse C2C12 cells assessed as increase of AMP level by spectrophotometric analysis; type: cell-based
Summary of the method: as §1

[22] = tested on: 3T3-L1; assay: Activation of AMPK in mouse 3T3L1 cells assessed as increase of AMP/ATP ratio level after 2 hrs by spectrophotometric analysis; type: cell-based
Summary of the method: as §1

[23] = tested on: C2C12; assay: Activation of AMPK in mouse C2C12 cells assessed as increase of AMP/ATP ratio level after 2 hrs by spectrophotometric analysis; type: cell-based
Summary of the method: as §1

[24] = tested on: Mus musculus; assay: Activation of AMPK in C57BL/6J mouse liver at 200 mg/kg, po after 2 hrs by Western blot analysis; type: functional, organism-based; parameters: dose 200 mg/kg
Summary of the method: as §4

[25] = molecular target: 5'-AMP-activated protein kinase catalytic subunit alpha-1 (Mus musculus) (UniProt Q5EG47); assay: Increase of AMPKalpha phosphorylation at Thr172 in mouse 3T3L1 cells at 10 uM after 2 hrs by Western blot analysis; type: cell-based; conditions: 3T3-L1
Summary of the method: as §2

[26] = tested on: Mus musculus; assay: Activation of AMPK in C57BL/6J mouse white adipose tissue assessed as phosphorylated ACC level at 200 mg/kg, po after 2 hrs by Western blot analysis; type: functional, organism-based; parameters: dose 200 mg/kg
Summary of the method: as §4

[27] = species on record: Rattus norvegicus; assay: Inhibition of rat liver mitochondrial respiratory chain complex 2 assessed as reduction of oxygen consumption at stage 4 in presence of succinate and rotenone
Summary of the method: as §5

[28] = species on record: Rattus norvegicus; assay: Inhibition of rat liver mitochondrial respiratory chain complex 1 assessed as reduction of oxygen consumption at stage 4 at 10 uM in presence of glutamate and ADP
Summary of the method: as §5

[29] = tested on: Mus musculus; assay: Activation of AMPK in C57BL/6J mouse white adipose tissue at 200 mg/kg, po after 2 hrs by Western blot analysis; type: functional, organism-based; parameters: dose 200 mg/kg
Summary of the method: as §4

[30] = tested on: Mus musculus; assay: Activation of AMPK in C57BL/6J mouse skeletal muscle at 200 mg/kg, po after 2 hrs by Western blot analysis; type: functional, organism-based; parameters: dose 200 mg/kg; conditions: Muscle tissue
Summary of the method: as §4

[31] = tested on: Mus musculus; assay: Activation of AMPK in glucose loaded C57BL/6J mouse assessed as decrease of AUC of blood glucose level at 500 mg/kg, po after 1 hr by oral glucose tolerance test; type: functional, organism-based; parameters: dose 500 mg/kg
[32] = molecular target: 5'-AMP-activated protein kinase catalytic subunit alpha-1 (Rattus norvegicus) (UniProt P54645); assay: Activation of AMPKalpha in rat H4IIE cells assessed as ACC phosphorylation at Ser79 after 1 hr by Western blot analysis; type: cell-based
Summary of the method: as §3

[33] = tested on: C2C12; assay: Activation of AMPK in mouse C2C12 cells assessed as decrease of ATP level by spectrophotometric analysis; type: cell-based
Summary of the method: as §1

[34] = tested on: 3T3-L1; assay: Activation of AMPK in mouse 3T3L1 cells assessed as increase of ADP level by spectrophotometric analysis; type: cell-based
Summary of the method: as §1

In the case of `NC(=O)c1ncn([C@@H]2O[C@H](CO)[C@@H](O)[C@H]2O)c1N`, the Activity [1] is reported as “Active”.

For `C/C=C(/C)C(=O)O[C@@H]1CCC2=CC(=O)C(=C(C)C)C[C@]2(C)[C@H]1C`, the Activity [2] was “Active”.

With `C=C(C)[C@@H]1C[C@@]2(C)C(=CC1=O)CC[C@@H](OC(=O)/C(C)=C\C)[C@@H]2C` the Activity [3] was “Dose-dependent effect”, the Activity [4] was “Active” and the Activity [5] was “Dose-dependent effect”. The Activity [6] was “Dose-dependent effect”, the Activity [7] was “Dose-dependent effect” and the Activity [8] was “Dose-dependent effect”. For the same compound, the Activity [9] was “Active”, the Activity [10] was “Dose-dependent effect” and the Activity [11] was “Dose-dependent effect”. For the same compound, the Activity [12] was “Active”, the Activity [13] was “Active” and the Activity [14] was “Dose-dependent effect”. For the same compound, the Activity [15] was “Dose-dependent effect”, the Activity [16] was “Active” and the Activity [17] was “Active”. The Activity [18] was “Dose-dependent effect”, the Activity [2] was “Active” and the Activity [19] was “Dose-dependent effect”. For the same compound, the inhibition [20] was “Dose-dependent effect”, the Activity [21] was “Dose-dependent effect” and the Activity [22] was “Dose-dependent effect”. For the same compound, the Activity [23] was “Dose-dependent effect”, the Activity [24] was “Active” and the Activity [25] was “Active”. The Activity [26] was “Active”, the inhibition [27] was “inactive” and the inhibition [28] was “Active”. For the same compound, the Activity [29] was “Active”, the Activity [30] was “Active” and the Activity [31] was “Active”. For the same compound, the Activity [32] was “Dose-dependent effect”, the Activity [33] was “Dose-dependent effect” and the Activity [34] was “Dose-dependent effect”.
